Test results from ChEMBL document CHEMBL4049461, “Double-Winged 3-Hydroxypyrimidine-2,4-diones: Potent and Selective Inhibition against HIV-1 RNase H with Significant Antiviral Activity” (J Med Chem, 2017).

What was measured:
[1] = Cytotoxicity against human P4R5 cells by MTS assay; assay type: cell-based
[2] = Inhibition of HIV integrase strand transfer activity expressed in Escherichia coli BL21 (DE3) using 5' biotin ATGTGGAAAATCTCTAGCA primer annealed with ACTGCTAGAGATTTTCCACAT 3' Cy5 template preincubated for 10 mins followed by primer/template addition measured after 30 mins by fluorescence assay; parameters: species or system Human immunodeficiency virus
In short: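 Integrase preincubated 10 min at 25 °C with compound (final 0.13–100 μM, duplicate) in 10 mM HEPES pH 7.5, 10% glycerol, 10 mM MnCl2, 1 mM DTT, 1 μM enzyme. Biotin/Cy5 oligo duplex added; 30 min at 37 °C; EDTA quench.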

[3] = Inhibition of recombinant full length HIV1 reverse transcriptase RNase H domain using RNA/DNA duplex substrate HTS1 assessed as reduction in internal cleavage of RNA strand by fluoresence assay; parameters: species or system Human immunodeficiency virus 1
In short: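 Full-length HIV RT incubated with fluorescein/Dabcyl-labelled 18-mer RNA/DNA duplex HTS-1, which reports non-specific internal RNA cleavage, across a compound concentration series. Dose-response data fitted by nonlinear regression to logistic curves. IC50 given as mean ± SD from at least two independent experiments.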

[4] = test system: Human immunodeficiency virus 1; assay: Antiviral activity against HIV1 infected in CD4/CXCR4/CCR5 expressing human P4R5 cells assessed as inhibition of viral replication preincubated with cells for 24 hrs followed by viral infection measured after 48 hrs by beta-galactosidase reporter gene assay; assay type: functional; conditions: Human immunodeficiency virus 1, P4/R5
In short: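 P4R5 indicator cells (CD4, CXCR4, CCR5; HIV LTR-driven β-galactosidase reporter) seeded 4 × 10³/well in DMEM/10% FBS with puromycin (1 μg/mL). Cells lysed, MUG substrate added, fluorescence β-galactosidase readout.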

[5] = Inhibition of recombinant full length HIV1 reverse transcriptase polymerase domain assessed as decrease in extension of 18 nucleotide DNA primer annealed to 100 nucleotide DNA template after 30 mins; parameters: species or system Human immunodeficiency virus 1
In short: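 20 nM RT, 40 nM 18-nt primer annealed to 100-nt DNA template, and 10 μM dNTPs in 50 mM Tris pH 7.8, 50 mM NaCl, 1% DMSO, with increasing compound concentrations. Reactions started with 6 mM MgCl2, run 30 min at 37 °C, and stopped with 100 mM EDTA.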

Compound	CC50 [1] [µM]	IC50 [2] [µM]	IC50 [3] [µM]	EC50 [4] [µM]	IC50 [5] [µM]
O=C(Nc1ccc(-c2ccccc2)cc1)c1c(NCc2ccccc2)[nH]c(=O)n(O)c1=O	54	> 100	0.12	15	> 10
Cc1ccc(NC(=O)c2c(NCc3ccccc3)[nH]c(=O)n(O)c2=O)cc1	53	34	0.019	7.2	10
O=C(NCc1cccc(Cl)c1F)c1c(Nc2ccc(-c3ccccc3)cc2)[nH]c(=O)n(O)c1=O	–	> 100	0.059	–	> 10
O=C(Nc1ccc(F)cc1F)c1c(NCc2ccccc2)[nH]c(=O)n(O)c1=O	> 100	29	0.079	> 20	> 10
O=C(Nc1ccc(-c2ccccc2)cc1)c1c(Nc2ccc(-c3ccccc3)cc2)[nH]c(=O)n(O)c1=O	–	> 100	1	–	1.8
O=C(Nc1ccccc1)c1c(NCc2ccccc2)[nH]c(=O)n(O)c1=O	52	> 100	0.027	6.9	> 10
O=C(NCc1ccccc1)c1c(NCc2ccc(-c3ccccc3)cc2)[nH]c(=O)n(O)c1=O	–	1.6	0.054	> 20	> 10
COc1cc2ccccc2cc1/C=N/NC(=O)c1cc(O)c(O)c(O)c1	–	–	0.2	–	0.5
O=C(NCc1cc(F)ccc1F)c1c(Nc2ccc(-c3ccccc3)cc2)[nH]c(=O)n(O)c1=O	> 100	> 100	0.05	3.7	9.5
O=C(Nc1cccc2ccccc12)c1c(Nc2ccccc2)[nH]c(=O)n(O)c1=O	76.8	3.2	0.018	11.4	7.7
O=C(NCc1ccc(F)cc1)c1c(Nc2ccc(-c3ccccc3)cc2)[nH]c(=O)n(O)c1=O	–	> 100	0.047	–	> 10
O=C(NCc1ccc(-c2ccccc2)cc1)c1c(NCc2ccc(-c3ccccc3)cc2)[nH]c(=O)n(O)c1=O	> 100	> 100	0.11	> 20	> 10
O=C(Nc1ccc(-c2ccccc2)cc1)c1c(NCc2ccc(-c3ccccc3)cc2)[nH]c(=O)n(O)c1=O	–	> 100	0.14	> 20	> 10
O=C(NCc1ccccc1)c1c(Nc2ccccc2)[nH]c(=O)n(O)c1=O	> 100	0.23	0.056	0.6	> 10
O=C(Nc1ccc(C(F)(F)F)cc1)c1c(NCc2ccccc2)[nH]c(=O)n(O)c1=O	> 100	> 100	0.041	> 20	> 10
O=C(NCc1ccc(-c2ccccc2)cc1)c1c(NCc2ccccc2)[nH]c(=O)n(O)c1=O	> 100	> 100	0.038	> 20	> 10

Compound	CC50 [1] [µM]	IC50 [2] [µM]	IC50 [3] [µM]	EC50 [4] [µM]	IC50 [5] [µM]
O=C(NCc1ccccc1)c1c(Nc2ccc(-c3ccccc3)cc2)[nH]c(=O)n(O)c1=O	–	23	0.11	–	> 10
O=C(Nc1ccc(F)cc1)c1c(Nc2ccccc2)[nH]c(=O)n(O)c1=O	58.4	3.1	0.004	6.1	> 10
CCc1ccc(NC(=O)c2c(NCc3ccccc3)[nH]c(=O)n(O)c2=O)cc1	> 100	> 100	0.054	8.5	10
O=C(NCc1ccccc1F)c1c(Nc2ccc(-c3ccccc3)cc2)[nH]c(=O)n(O)c1=O	–	> 100	0.04	–	> 10
O=C(Nc1ccc(F)cc1)c1c(NCc2ccccc2)[nH]c(=O)n(O)c1=O	> 100	71	0.019	> 20	10
O=C(NCc1cccc(F)c1)c1c(Nc2ccc(-c3ccccc3)cc2)[nH]c(=O)n(O)c1=O	> 100	> 100	0.049	6.3	> 10
O=C(Nc1ccc(-c2ccc(F)cc2)cc1)c1c(Nc2ccc(-c3ccccc3)cc2)[nH]c(=O)n(O)c1=O	–	> 100	0.97	–	1.6
O=C(NCc1ccccc1)c1c(NCc2ccccc2)[nH]c(=O)n(O)c1=O	> 100	0.14	0.032	1.4	> 10
O=C(NCc1ccc(F)cc1F)c1c(Nc2ccc(-c3ccccc3)cc2)[nH]c(=O)n(O)c1=O	> 100	> 100	0.077	1.5	8.6
O=C(Nc1ccc(C(F)(F)F)cc1)c1c(Nc2ccccc2)[nH]c(=O)n(O)c1=O	> 100	9.5	0.038	3.5	8.1
O=C(Nc1ccccc1)c1c(Nc2ccccc2)[nH]c(=O)n(O)c1=O	> 100	1.5	0.016	6.6	> 10
O=C(Nc1ccccc1)c1c(NCc2ccc(-c3ccccc3)cc2)[nH]c(=O)n(O)c1=O	–	> 100	0.047	> 20	> 10
COc1ccc(-c2ccc(NC(=O)c3c(Nc4ccc(-c5ccccc5)cc4)[nH]c(=O)n(O)c3=O)cc2)cc1	–	> 100	1.2	–	1.4
Cc1ccc(NC(=O)c2c(Nc3ccccc3)[nH]c(=O)n(O)c2=O)cc1	> 100	2.6	0.03	4.5	> 10
O=C(Nc1cccc2ccccc12)c1c(NCc2ccccc2)[nH]c(=O)n(O)c1=O	> 100	21	0.057	> 20	> 10
